Results published in BindingDB's records for doi:10.1021/jm00012a002 (Tosoh, 1995).

Experiments:
[1] = molecular target: HIV-1 RT (reverse transcriptase); assay: Inhibitory effect on HIV-1 RT activity using template primer,poly (rA)-oligo (dT)
How it was run: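 Recombinant HIV-1 reverse transcriptase with poly(rA)-oligo(dT) as template-primer; IC50 is the 50% inhibition concentration, given as the mean of at least two separate experiments.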

[2] = Inhibitory effect on HIV-1 RT activity using template primer,poly (rC)-oligo (dG)

SMILES	IC50 [1] [µM]	IC50 [2] [µM]
CC(=O)c1ccc(C)cc1N[C@H](C(N)=O)c1c(Cl)cccc1Cl	16	–
CCCCN(C)C(=O)Oc1nsnc1-c1c(Cl)cccc1Cl [Butyl-methyl-carbamic acid 4-(2,6-dichloro-phenyl)-[1,2,5]thiadiazol-3-yl ester]	12	–
CCN(C)C(=O)Oc1nsnc1-c1c(Cl)cccc1Cl [Ethyl-methyl-carbamic acid 4-(2,6-dichloro-phenyl)-[1,2,5]thiadiazol-3-yl ester]	3.4	0.3
CCCN(C)C(=O)Oc1nsnc1-c1c(Cl)cccc1Cl [Methyl-propyl-carbamic acid 4-(2,6-dichloro-phenyl)-[1,2,5]thiadiazol-3-yl ester]	5.8	0.8
